ChEMBL document CHEMBL1156112, “Discovery of 3-(1H-indol-3-yl)-4-[2-(4-methylpiperazin-1-yl)quinazolin-4-yl]pyrrole-2,5-dione (AEB071), a potent and selective inhibitor of protein kinase C isotypes” (J Med Chem, 2009)

Assays:
cells = details: Homo sapiens, Jurkat
[1] = Volume of distribution at steady state in OFA rat at 5 mg/kg, iv; format: ADME, organism-based; set-up: dose 5 mg/kg, route intravenous; details: in vivo, read-out: Vdss
Method in brief: (§1)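 Rats dosed either 5 mg/kg iv in 75% saline (0.9%)-25% PEG400 or 20 mg/kg po in 75% water-25% PEG400. OFA or Lewis rats were used depending on the compound. Values are averages of three animals. AUC is extrapolated to infinity. Oral bioavailability (F) comes from the po and iv exposures.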

[2] = target: Protein kinase C beta type (Homo sapiens, UniProt P05771); test: Inhibition of PKCbeta1 by SPA
[3] = target: Protein kinase C theta type (Homo sapiens, UniProt Q04759); test: Inhibition of PKCtheta by SPA
[4] = target: Protein kinase C alpha type (Homo sapiens, UniProt P17252); test: Inhibition of PKCalpha by SPA
[5] = Clearance in OFA rat at 5 mg/kg, iv; format: ADME, organism-based; set-up: dose 5 mg/kg, route intravenous; details: in vivo
Method in brief: as §1

[6] = Elimination half life in OFA rat at 5 mg/kg, iv; format: ADME, organism-based; set-up: dose 5 mg/kg, route intravenous; details: in vivo, read-out: beta t1/2 (converted)
Method in brief: as §1

[7] = target: T1, Protein kinase C epsilon type (Homo sapiens, UniProt Q02156); test: Inhibition of PKCepsilon by SPA
T1 sequence (Q02156 whole entry): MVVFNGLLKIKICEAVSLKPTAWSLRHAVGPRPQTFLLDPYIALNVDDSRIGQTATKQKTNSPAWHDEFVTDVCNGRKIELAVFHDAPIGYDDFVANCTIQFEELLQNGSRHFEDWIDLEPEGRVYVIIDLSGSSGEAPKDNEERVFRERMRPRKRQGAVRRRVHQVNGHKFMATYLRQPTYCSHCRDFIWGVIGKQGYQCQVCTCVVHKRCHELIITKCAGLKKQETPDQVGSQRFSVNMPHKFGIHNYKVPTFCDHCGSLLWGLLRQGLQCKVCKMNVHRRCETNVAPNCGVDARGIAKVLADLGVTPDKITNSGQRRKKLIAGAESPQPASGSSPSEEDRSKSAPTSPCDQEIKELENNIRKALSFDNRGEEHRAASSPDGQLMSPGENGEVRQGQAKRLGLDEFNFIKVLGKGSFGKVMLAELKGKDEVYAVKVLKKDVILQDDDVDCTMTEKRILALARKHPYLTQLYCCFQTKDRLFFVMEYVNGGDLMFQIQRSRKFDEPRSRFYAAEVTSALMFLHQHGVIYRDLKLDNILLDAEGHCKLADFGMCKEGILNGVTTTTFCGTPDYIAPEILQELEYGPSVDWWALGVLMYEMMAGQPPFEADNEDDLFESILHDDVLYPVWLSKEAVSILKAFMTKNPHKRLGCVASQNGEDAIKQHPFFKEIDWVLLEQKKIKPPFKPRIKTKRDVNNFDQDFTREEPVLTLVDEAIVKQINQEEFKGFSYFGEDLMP

[8] = Cmax in OFA rat at 20 mg/kg, po; format: ADME, organism-based; set-up: dose 20 mg/kg, route oral; details: in vivo
Method in brief: as §1

[9] = target: Protein kinase C eta type (Homo sapiens, UniProt P24723); test: Inhibition of PKCeta by SPA
[10] = AUC (0 to infinity) in OFA rat at 5 mg/kg, iv; format: ADME, organism-based; set-up: time infinity, dose 5 mg/kg, route intravenous; details: plasma
Method in brief: as §1

[11] = Oral bioavailability in OFA rat at 20 mg/kg, po; format: ADME, organism-based; details: in vivo
Method in brief: as §1

[12] = Tmax in OFA rat at 20 mg/kg, po; format: ADME, organism-based; set-up: dose 20 mg/kg, route oral; details: in vivo
Method in brief: as §1

[13] = target: Protein kinase C delta type (Homo sapiens, UniProt Q05655); test: Inhibition of PKCdelta by SPA
[14] = AUC (0 to infinity) in OFA rat at 20 mg/kg, po; format: ADME, organism-based; set-up: dose 20 mg/kg, route oral, time infinity; details: plasma
Method in brief: as §1

Sequence of Protein kinase C eta type (P24723 whole entry): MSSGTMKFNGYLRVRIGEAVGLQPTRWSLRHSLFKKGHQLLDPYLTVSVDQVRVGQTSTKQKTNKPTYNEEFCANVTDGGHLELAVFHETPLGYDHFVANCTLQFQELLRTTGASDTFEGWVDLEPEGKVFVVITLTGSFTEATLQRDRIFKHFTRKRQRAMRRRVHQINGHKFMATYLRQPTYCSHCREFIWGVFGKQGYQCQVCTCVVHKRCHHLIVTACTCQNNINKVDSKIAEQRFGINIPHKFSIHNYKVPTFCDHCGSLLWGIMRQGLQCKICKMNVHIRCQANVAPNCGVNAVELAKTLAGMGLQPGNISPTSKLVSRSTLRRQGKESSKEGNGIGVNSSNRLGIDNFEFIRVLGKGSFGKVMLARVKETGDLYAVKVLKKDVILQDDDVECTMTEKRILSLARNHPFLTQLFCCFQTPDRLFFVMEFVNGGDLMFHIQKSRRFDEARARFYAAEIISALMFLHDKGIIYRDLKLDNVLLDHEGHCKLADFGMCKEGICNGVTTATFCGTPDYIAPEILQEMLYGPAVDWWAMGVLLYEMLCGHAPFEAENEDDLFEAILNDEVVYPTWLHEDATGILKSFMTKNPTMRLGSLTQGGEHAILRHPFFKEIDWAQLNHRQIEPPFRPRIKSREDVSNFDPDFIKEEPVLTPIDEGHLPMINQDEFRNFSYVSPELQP
Sequence of Protein kinase C beta type (P05771 whole entry): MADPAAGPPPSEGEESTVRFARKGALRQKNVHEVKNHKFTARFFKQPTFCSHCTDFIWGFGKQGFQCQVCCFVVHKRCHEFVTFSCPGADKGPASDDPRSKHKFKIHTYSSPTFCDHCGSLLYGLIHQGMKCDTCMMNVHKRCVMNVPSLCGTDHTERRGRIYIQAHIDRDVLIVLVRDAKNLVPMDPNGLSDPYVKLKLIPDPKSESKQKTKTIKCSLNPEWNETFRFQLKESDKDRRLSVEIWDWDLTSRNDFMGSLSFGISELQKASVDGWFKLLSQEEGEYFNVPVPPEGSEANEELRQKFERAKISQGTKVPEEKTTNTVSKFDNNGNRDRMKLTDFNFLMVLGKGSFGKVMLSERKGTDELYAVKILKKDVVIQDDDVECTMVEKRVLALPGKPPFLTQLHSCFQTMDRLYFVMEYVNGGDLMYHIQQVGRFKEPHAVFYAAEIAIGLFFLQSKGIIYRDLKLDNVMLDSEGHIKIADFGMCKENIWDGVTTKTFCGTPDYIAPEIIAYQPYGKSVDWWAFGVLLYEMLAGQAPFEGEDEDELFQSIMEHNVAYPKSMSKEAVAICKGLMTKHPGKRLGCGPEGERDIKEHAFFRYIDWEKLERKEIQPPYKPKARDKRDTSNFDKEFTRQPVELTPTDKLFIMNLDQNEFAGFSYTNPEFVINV
Sequence of Protein kinase C delta type (Q05655 whole entry): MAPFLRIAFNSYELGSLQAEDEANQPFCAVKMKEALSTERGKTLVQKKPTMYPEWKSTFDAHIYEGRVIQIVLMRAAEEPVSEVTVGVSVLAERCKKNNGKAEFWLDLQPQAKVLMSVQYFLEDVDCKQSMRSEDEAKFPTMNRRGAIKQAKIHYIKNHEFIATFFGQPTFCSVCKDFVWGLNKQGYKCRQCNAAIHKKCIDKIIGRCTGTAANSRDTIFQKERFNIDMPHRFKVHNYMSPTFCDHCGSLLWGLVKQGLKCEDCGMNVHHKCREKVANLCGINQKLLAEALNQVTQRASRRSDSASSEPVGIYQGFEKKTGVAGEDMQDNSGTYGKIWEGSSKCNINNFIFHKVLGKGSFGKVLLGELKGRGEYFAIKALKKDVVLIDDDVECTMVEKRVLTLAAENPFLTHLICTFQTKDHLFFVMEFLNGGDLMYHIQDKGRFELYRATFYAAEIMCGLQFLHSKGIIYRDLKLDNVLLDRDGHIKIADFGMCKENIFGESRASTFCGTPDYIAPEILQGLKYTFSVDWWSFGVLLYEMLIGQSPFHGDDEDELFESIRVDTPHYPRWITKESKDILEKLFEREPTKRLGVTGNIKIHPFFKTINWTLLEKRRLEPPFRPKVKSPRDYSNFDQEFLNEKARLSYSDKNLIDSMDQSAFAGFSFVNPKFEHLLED
Sequence of Protein kinase C theta type (Q04759 whole entry): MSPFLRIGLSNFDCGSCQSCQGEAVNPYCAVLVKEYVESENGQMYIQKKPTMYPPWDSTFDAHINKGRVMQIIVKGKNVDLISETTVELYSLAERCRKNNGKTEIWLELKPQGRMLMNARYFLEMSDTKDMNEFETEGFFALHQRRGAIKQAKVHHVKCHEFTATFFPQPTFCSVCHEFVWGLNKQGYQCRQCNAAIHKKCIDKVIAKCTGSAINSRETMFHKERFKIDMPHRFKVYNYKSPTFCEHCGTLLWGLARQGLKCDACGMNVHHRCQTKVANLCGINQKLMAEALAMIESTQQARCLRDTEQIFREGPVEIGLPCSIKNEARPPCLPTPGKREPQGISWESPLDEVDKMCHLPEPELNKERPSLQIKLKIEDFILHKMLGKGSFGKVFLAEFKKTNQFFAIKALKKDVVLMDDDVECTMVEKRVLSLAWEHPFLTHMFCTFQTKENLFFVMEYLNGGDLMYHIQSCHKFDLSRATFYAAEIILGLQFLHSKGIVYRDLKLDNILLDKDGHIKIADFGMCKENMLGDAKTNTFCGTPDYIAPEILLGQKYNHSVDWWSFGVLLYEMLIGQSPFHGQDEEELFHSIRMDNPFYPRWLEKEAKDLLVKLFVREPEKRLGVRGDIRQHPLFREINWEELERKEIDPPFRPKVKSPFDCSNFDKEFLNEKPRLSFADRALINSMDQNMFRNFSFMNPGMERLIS

| Structure (SMILES) | IC50 (cells) [µM] | Vd [1] [L/kg] | IC50 [2] [µM] | IC50 [3] [µM] | IC50 [4] [µM] | clearance [5] [mL/min/kg] | half-life [6] [h] | IC50 [7] [µM] | Cmax [8] [ng/mL] | IC50 [9] [µM] | AUC(0-inf) [10] [ng·h/mL] | bioavailability [11] [%] | Tmax [12] [h] | IC50 [13] [µM] | AUC(0-inf) [14] [ng·h/mL] |
| --- | --- | --- | --- | --- | --- | --- | --- | --- | --- | --- | --- | --- | --- | --- | --- |
| CN(C)CCOc1cc(C2=C(c3c[nH]c4ccccc34)C(=O)NC2=O)c2ccccc2c1 | 0.069 | 48.2 | 0.0021 | 0.0033 | 0.0022 | 30.9 | 20.6 | 0.0055 | 16.2 | 0.011 | 2690 | 1 | 0.5 | 0.0044 | 154 |
| CN(C)CCCn1cc(C2=C(c3csc4ccccc34)C(=O)NC2=O)c2ccccc21 |  |  | 0.047 | 0.255 | 0.073 |  |  | 0.285 |  | 0.293 |  |  |  | 0.183 |  |
| CN(C)CCCn1cc(C2=C(c3c[nH]c4ccccc34)C(=O)NC2=O)c2ccccc21 [GF-109203] |  |  | 0.0016 | 0.0067 | 0.0023 |  |  | 0.0066 |  | 0.01 |  |  |  | 0.0087 |  |
| O=C1NC(=O)C(c2c[nH]c3ccccc23)=C1c1nc(N2CCOCC2)nc2ccccc12 | > 3.7 |  | 1.27 | 1.38 | 1.5 |  |  | 1.82 |  | 2.54 |  |  |  | 0.794 |  |
| CN(C)CCOc1cccc(C2=C(c3c[nH]c4ccccc34)C(=O)NC2=O)c1 | 0.668 |  | 0.058 | 0.052 | 0.015 |  |  | 0.029 |  | 0.047 |  |  |  | 0.047 |  |
